We go through 25 compounds from ChEMBL document CHEMBL1156107, “Synthesis of new alkylaminooxysterols with potent cell differentiating activities: identification of leads for the treatment of cancer and neurodegenerative diseases” (J Med Chem, 2009).

Molecules are shown by their SMILES. Activity calls are given as the source filed them. The calls are words filed in the database; no cut-off is given here.

Data set [1] relates to P19. Put plainly: Cytotoxicity against mouse P19 cells after 3 days by trypan blue exclusion assay. The class given is functional, cell-based. The gist of the method: (§1)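 U937 and P19 cells treated with compound. Cell death scored by trypan blue exclusion, with cells scraped, suspended in 0.25% w/v trypan blue in PBS and counted in a Malassez cell. IC50 is the concentration giving 50% cytotoxicity.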

In data set [2] the test system is P19. Kind of data set: Induction of dendrite out growth in IL-4/GMCSF-stimulated mouse P19 cells assessed as dendrite length at 100 nM after 48 hrs by light microscopy. Type of data set: functional.
The test system of data set [3] is U-937. Put plainly: Induction of dendrite out growth in IL-4/GMCSF-stimulated human U937 cells assessed as dendrite length at 100 nM after 48 hrs by light microscopy. Type of data set: functional. A digest of the protocol:
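U937 cells at 1.1 × 10⁶ cells/mL were primed with 10 ng/mL PMA for 48 h in RPMI with 10% heat-inactivated serum. Adherent cells were then given 100 ng/mL IL-4 plus 100 ng/mL GM-CSF or 100 nM compound for 48 h. Dendrite length scored by light microscopy, from none to over 100 μm with a contact network.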

Data set [4] has as its system U-937. Kind of data set: Cytotoxicity against human U937 cells after 3 days by trypan blue exclusion assay. The class given is functional, cell-based. A digest of the protocol: as §1
The species named for the next data set is Homo sapiens. Kind of data set: Plasma concentration healthy human. The class given is ADME, organism-based. Particulars: in vivo.
In data set [5] the test system is U-937. Kind of data set: Cytotoxicity against human U937 cells up to 20 uM after 3 days by trypan blue exclusion assay. The class given is functional, cell-based. A digest of the protocol: as §1
Data set [6] deals with P19. Kind of data set: Cytotoxicity against mouse P19 cells up to 20 uM after 3 days by trypan blue exclusion assay. Type of data set: functional, cell-based. The gist of the method: as §1
Data set [7] deals with MCF7. Put plainly: Induction of human MCF7 cell differentiation assessed as lipid accumulation in intracytoplasmic vesicle at 5 uM after 48 hrs by oil red O staining-based light microscopy. Type of data set: functional. The gist of the method: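 MCF-7 cells on glass coverslips treated with drug, fixed in 3.7% paraformaldehyde for 1 h at room temperature, and stained with oil red O in 60% isopropanol with hematoxylin counterstain. Dye extracted with isopropanol and read at 510 nm, with control subtracted and the value normalized to SYBR green DNA stain.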

For data set [8], the system named is MCF7. Put plainly: Induction of human MCF7 cell differentiation assessed as milk fat accumulation in intracytoplasmic vesicle at 5 uM after 48 hrs by Bligh and Dyer method. The class given is functional, cell-based. The gist of the method:
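MCF-7 cells (5 million) exposed to vehicle or compound for 48 h, washed three times in PBS. Lipids extracted by the Bligh and Dyer method and triglycerides quantified.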

In data set [9] the test system is MCF7. Put plainly: Induction of human MCF7 cell differentiation assessed as stimulation of milk fat globulin expression at 5 uM after 48 hrs by immunocytochemistry. Type of data set: functional, cell-based.
Setting [10] is: Mus musculus, P19, 72 h, read-out: IC50.
Where [11] appears, read: Homo sapiens, U-937, 72 h, read-out: IC50.

With `CC(=O)O[C@H]1CC[C@]2(C)[C@H]3CC[C@]4(C)[C@@H]([C@H](C)CCCC(C)C)CC[C@H]4[C@@H]3C[C@@H](NCCc3c[nH]cn3)[C@@]2(O)C1`, the 50% inhibitory concentration (IC50) (as a rule, the concentration at which inhibition is half-maximal) with P19 [1] (setting [10]) came to 2500 nM; in the data set with U-937 [4] (setting [11]) it was 900 nM. For the same compound, the Activity with P19 [2] and in the data set with U-937 [3] was 50 um each time.
On to `CC(C)CCC[C@@H](C)[C@H]1CC[C@H]2[C@@H]3C[C@@H]4O[C@@]45C[C@@H](O)CC[C@]5(C)[C@H]3CC[C@]12C`, for which the concentration in the data set listed under Homo sapiens was found to be 1 nM. For the same compound, the IC50 entry in the data set on P19 [1] (p19) and in the data set with U-937 [4] (u-937) was “Not Active” in each case. Besides, the result in the data set with P19 [2] and in the data set on U-937 [3] was inactive.
`CCCC(=O)O[C@H]1CC[C@]2(C)[C@H]3CC[C@]4(C)[C@@H]([C@H](C)CCCC(C)C)CC[C@H]4[C@@H]3C[C@@H]3O[C@@]32C1`: the half-inhibitory concentration (IC50) result in the data set on P19 [1] (p19) and in the data set with U-937 [4] (u-937) was “Not Active” in each case. The result in the data set on P19 [2] and in the data set on U-937 [3] was inactive.
For `CC(C)CCC[C@@H](C)[C@H]1CC[C@H]2[C@@H]3C[C@H]4O[C@]45C[C@@H](O)CC[C@]5(C)[C@H]3CC[C@]12C`, in the data set listed under Homo sapiens, the concentration is 1 nM. For the same compound, the IC50 entry with P19 [1] (p19) and with U-937 [4] (u-937) was “Not Active” each time. Also, the result in the data set on P19 [2] and with U-937 [3] was inactive.
Consider `CC(C)CCC[C@@H](C)[C@H]1CC[C@H]2[C@@H]3C[C@@H](NCCCCNCCCN)[C@@]4(O)C[C@@H](O)CC[C@]4(C)[C@H]3CC[C@]12C`, for which the IC50 entry in the data set with P19 [1] (p19) and with U-937 [4] (u-937) was “Not Active” each time. In addition, the Activity in the data set with P19 [2] is 50 um; in the data set with U-937 [3] it was below 5 um. The result in the data set on U-937 [5] and with P19 [6] was inactive.
Consider `CC(C)CCC[C@@H](C)[C@H]1CC[C@H]2[C@@H]3C[C@@H](NCCCNCCCCN)[C@@]4(O)C[C@@H](O)CC[C@]4(C)[C@H]3CC[C@]12C`, for which the half-inhibitory concentration (IC50) result with P19 [1] (p19) and in the data set on U-937 [4] (u-937) was “Not Active” each time. The Activity is reported as 50 um with P19 [2] and below 5 um with U-937 [3].
Regarding `C[C@]12CC[C@H]3[C@@H](C[C@@H]4O[C@@]45C[C@@H](O)CC[C@]35C)[C@@H]1CC[C@@H]2O`, the half-maximal inhibitory concentration (IC50) result in the data set with P19 [1] (p19) and in the data set with U-937 [4] (u-937) was “Not Active” each time. The outcome in the data set with P19 [2] and in the data set on U-937 [3] was inactive.
For the compound `CC(C)CCC[C@@H](C)[C@H]1CC[C@H]2[C@@H]3C[C@@H](NCCCCN)[C@@]4(O)C[C@@H](O)CC[C@]4(C)[C@H]3CC[C@]12C`, the IC50 worked out at 2600 nM in the data set on P19 [1] (setting [10]) and 2100 nM with U-937 [4] (setting [11]). Moreover, the Activity with P19 [2] turned out to be 10 um; in the data set on U-937 [3], 5 um.
In the case of `NCCCNCCCCNCCCN` [SPERMINE], the IC50 entry in the data set with P19 [1] (p19) and with U-937 [4] (u-937) was “Not Active” in each case. The result in the data set on P19 [2] and in the data set on U-937 [3] was inactive.
Take `CC(C)CCC[C@@H](C)[C@H]1CC[C@H]2C3=C[C@@H](NCCc4c[nH]cn4)[C@@]4(O)C[C@@H](O)CC[C@]4(C)[C@H]3CC[C@]12C`: the IC50 in the data set with P19 [1] (setting [10]) was found to be 5300 nM; with U-937 [4] (setting [11]), 7600 nM. In addition, the Activity with P19 [2] is 5 um; in the data set with U-937 [3], below 5 um.
In the case of `CC[C@H](CC[C@@H](C)[C@H]1CC[C@H]2[C@@H]3C[C@@H]4O[C@@]45C[C@@H](O)CC[C@]5(C)[C@H]3CC[C@]12C)C(C)C`, the half-maximal inhibitory concentration (IC50) result in the data set on P19 [1] (p19) and in the data set with U-937 [4] (u-937) was “Not Active” in each case. Further, the result with P19 [2] and in the data set with U-937 [3] was inactive.
`CC(C)CCC[C@@H](C)[C@H]1CC[C@H]2C3=C[C@@H](NCCCCNCCCN)[C@@]4(O)C[C@@H](O)CC[C@]4(C)[C@H]3CC[C@]12C`: the IC50 result in the data set with P19 [1] (p19) and in the data set on U-937 [4] (u-937) was “Not Active” each time. Also, the Activity in the data set with P19 [2] is listed as 50 um; in the data set with U-937 [3], below 5 um.
For the compound `NCCc1c[nH]cn1` [HISTAMINE], the IC50 entry with P19 [1] (p19) and in the data set with U-937 [4] (u-937) was “Not Active” throughout. For the same compound, the result in the data set on P19 [2] and with U-937 [3] was inactive.
Regarding `C[C@]12CC[C@H]3[C@@H](C[C@@H](NCCc4c[nH]cn4)[C@@]4(O)C[C@@H](O)CC[C@]34C)[C@@H]1CC[C@@H]2O`, the results for the IC50 with P19 [1] (setting [10]) and in the data set on U-937 [4] (setting [11]) were 7300 nM and 9800 nM, respectively. The outcome with P19 [2] and in the data set with U-937 [3] was inactive.
`CC(C)CCC[C@@H](C)[C@H]1CC[C@H]2[C@@H]3C[C@@H](NCCCNCCCCNCCCN)[C@@]4(O)C[C@@H](O)CC[C@]4(C)[C@H]3CC[C@]12C`: the IC50 entry in the data set on P19 [1] (p19) and with U-937 [4] (u-937) was “Not Active” throughout. Further, the results for the Activity in the data set with P19 [2] and in the data set on U-937 [3] were 10 um and below 5 um, respectively.
On to `CC(=O)O[C@H]1CC[C@]2(C)[C@H]3CC[C@]4(C)[C@@H]([C@H](C)CCCC(C)C)CC[C@H]4[C@@H]3C[C@@H]3O[C@@]32C1`, for which the IC50 result in the data set on P19 [1] (p19) and in the data set on U-937 [4] (u-937) was “Not Active” each time. Moreover, the result in the data set with P19 [2] and in the data set on U-937 [3] was inactive.
Take `CC[C@H](CC[C@@H](C)[C@H]1CC[C@H]2[C@@H]3C[C@@H](NCCc4c[nH]cn4)[C@@]4(O)C[C@@H](O)CC[C@]4(C)[C@H]3CC[C@]12C)C(C)C`: the IC50 worked out at 2500 nM in the data set on P19 [1] (setting [10]) and 1100 nM with U-937 [4] (setting [11]). Further, the Activity with P19 [2] and in the data set with U-937 [3] was 50 um each time.
Take `CC(C)CCC[C@@H](C)[C@H]1CC[C@H]2C3=C[C@@H](NCCCCN)[C@@]4(O)C[C@@H](O)CC[C@]4(C)[C@H]3CC[C@]12C`: the half-inhibitory concentration (IC50) worked out at 2800 nM in the data set with P19 [1] (setting [10]) and 2600 nM in the data set with U-937 [4] (setting [11]). Moreover, the Activity in the data set with P19 [2] was 50 um; in the data set on U-937 [3], 5 um.
On to `CC/C(=C(\c1ccccc1)c1ccc(OCCN(C)C)cc1)c1ccccc1`, for which the result in the data set on MCF7 [7], in the data set with MCF7 [8] and with MCF7 [9] was Active.
On to `CC(C)CCC[C@@H](C)[C@H]1CC[C@H]2[C@@H]3CC=C4C[C@@H](O)CC[C@]4(C)[C@H]3CC[C@]12C` [CHOLESTEROL], for which the IC50 entry in the data set with P19 [1] (p19) and with U-937 [4] (u-937) was “Not Active” in each case. The outcome with P19 [2] and in the data set with U-937 [3] was inactive.
With `CC(C)CCC[C@@H](C)[C@H]1CC[C@H]2C3=C[C@@H]4O[C@@]45C[C@@H](O)CC[C@]5(C)[C@H]3CC[C@]12C`, the half-maximal inhibitory concentration (IC50) result in the data set with P19 [1] (p19) and in the data set on U-937 [4] (u-937) was “Not Active” throughout. The outcome with P19 [2] and in the data set on U-937 [3] was inactive.
Consider `CC(C)CCC[C@@H](C)[C@H]1CC[C@H]2C3=C[C@@H](NCCCNCCCCNCCCN)[C@@]4(O)C[C@@H](O)CC[C@]4(C)[C@H]3CC[C@]12C`, for which the IC50 result with P19 [1] (p19) and in the data set on U-937 [4] (u-937) was “Not Active” throughout. Also, the Activity with P19 [2] is given as 10 um; in the data set on U-937 [3], below 5 um.
For the compound `NCCCCN` [PUTRESCINE], the concentration for half-maximal inhibition (IC50) result with P19 [1] (p19) and in the data set with U-937 [4] (u-937) was “Not Active” throughout. For the same compound, the outcome with P19 [2] and in the data set on U-937 [3] was inactive.
As to `NCCCCNCCCN` [SPERMIDINE], the half-maximal inhibitory concentration (IC50) entry in the data set on P19 [1] (p19) and in the data set on U-937 [4] (u-937) was “Not Active” each time. The outcome in the data set on P19 [2] and in the data set with U-937 [3] was inactive.
On to `CCCC(=O)O[C@H]1CC[C@]2(C)[C@H]3CC[C@]4(C)[C@@H]([C@H](C)CCCC(C)C)CC[C@H]4[C@@H]3C[C@@H](NCCc3c[nH]cn3)[C@@]2(O)C1`, for which the values for the half-inhibitory concentration (IC50) in the data set with P19 [1] (setting [10]) and with U-937 [4] (setting [11]) were 9400 nM and 8200 nM, respectively. In addition, the outcome in the data set with P19 [2] and with U-937 [3] was inactive.
